In ChEMBL document CHEMBL1275343, “A diverse series of substituted benzenesulfonamides as aldose reductase inhibitors with antioxidant activity: design, synthesis, and in vitro activity” (J Med Chem, 2010):

Columns and labels:
[1] = target: T1, Aldo-keto reductase family 1 member A1 (Rattus norvegicus) (UniProt P51635); test: Inhibition of Fischer-344 rat kidney AK1A1 at 100 uM
T1 sequence (whole entry): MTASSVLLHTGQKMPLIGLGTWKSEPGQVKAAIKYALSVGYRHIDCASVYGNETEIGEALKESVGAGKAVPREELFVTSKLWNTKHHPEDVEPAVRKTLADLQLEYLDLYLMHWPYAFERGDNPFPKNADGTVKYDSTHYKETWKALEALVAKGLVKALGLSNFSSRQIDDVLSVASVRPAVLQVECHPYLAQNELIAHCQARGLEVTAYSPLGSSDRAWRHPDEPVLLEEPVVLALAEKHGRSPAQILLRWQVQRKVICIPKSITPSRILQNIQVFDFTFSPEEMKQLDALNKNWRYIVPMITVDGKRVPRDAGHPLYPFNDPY

Rattus norvegicus [2] = organism: Rattus norvegicus; test: Selectivity ratio of IC50 for Fischer-344 rat kidney AK1A1 to IC50 for Fischer-344 rat lens ALR2; assay type: tissue-based; details: Lens of camera-type eye
[3] = target: T2, Aldo-keto reductase family 1 member A1 (Rattus norvegicus, UniProt P51635); test: Inhibition of Fischer-344 rat kidney AK1A1
T2 sequence (P51635 whole entry): T1 sequence (whole entry)

[4] = target: Aldo-keto reductase family 1 member B1 (Rattus norvegicus) (UniProt P07943); test: Inhibition of Fischer-344 rat lens ALR2 at 100 uM; assay type: tissue-based; details: Lens of camera-type eye
[5] = Antioxidant activity in L-alpha-phosphatidylcholine dioleoyl liposome assessed as inhibition of AAPH-induced lipid peroxidation by LOOH assay; assay type: functional
In short: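 Unilamellar DOPC liposomes (0.8 mM) peroxidized by aqueous-phase peroxyl radicals from thermal decomposition of AAPH; Trolox standard; lipid hydroperoxide (LOOH) quantified against a calibration curve.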

[6] = target: Aldo-keto reductase family 1 member B1 (Rattus norvegicus, UniProt P07943); test: Inhibition of Fischer-344 rat lens ALR2 by least-square analysis; assay type: tissue-based, Lens of camera-type eye
In short: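 Lenses from Fischer-344 rats of both sexes as ALR2 source; NADPH oxidation followed spectrophotometrically. Five concentrations, IC50 by least-squares of linear portion of log(dose)-response curves (0.889<r²<0.994); triplicate.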

[7] = test system: Radical scavenging activity; test: Antioxidant activity assessed as ratio of IC50 for DPPH radical scavenging activity to concentration of DPPH; assay type: functional
[8] = test system: Radical scavenging activity; test: Antioxidant activity assessed as DPPH radical scavenging activity after 270 mins by least-square analysis; assay type: functional
[9] = DPPH radical scavenging activity assessed as initial rate of interaction at 0.2 mM; assay type: functional
In short: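 Equimolar compound and DPPH (0.2 mM each) in ethanol; initial rate estimated from the roughly linear absorbance decrease over the first 30 s. Triplicate.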

Rattus norvegicus [10] = organism: Rattus norvegicus; test: Selectivity ratio of inhibition of Fischer-344 rat lens ALR2sto inhibition of Fischer-344 rat kidney AK1A1 at 100 uM; assay type: tissue-based; details: Lens of camera-type eye
In short: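 Ratio of % inhibition of rat lens ALR2 to % inhibition of rat kidney ALR1, each measured at 100 μM compound.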

[11] = target: T3, Aldo-keto reductase family 1 member A1 (Homo sapiens, UniProt P14550); test: Inhibition of AK1A1
T3 sequence (P14550 whole entry): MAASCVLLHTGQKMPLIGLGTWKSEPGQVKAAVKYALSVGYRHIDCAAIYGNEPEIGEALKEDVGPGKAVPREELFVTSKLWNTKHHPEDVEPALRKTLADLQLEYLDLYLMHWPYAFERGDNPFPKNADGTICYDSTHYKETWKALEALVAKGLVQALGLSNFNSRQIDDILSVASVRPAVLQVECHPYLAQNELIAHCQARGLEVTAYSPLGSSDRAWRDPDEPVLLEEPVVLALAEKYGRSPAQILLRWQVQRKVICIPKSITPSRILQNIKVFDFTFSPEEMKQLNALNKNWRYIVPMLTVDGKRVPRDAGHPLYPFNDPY

| inhibition [1] | IC50 [3] | inhibition [4] | IC50 [5] | IC50 [6] | IC50 [8] | IC50 [11] | SMILES | Ratio IC50 (Rattus norvegicus [2]) | Ratio [7] | Activity [9] | Selectivity ratio (Rattus norvegicus [10]) |
| --- | --- | --- | --- | --- | --- | --- | --- | --- | --- | --- | --- |
| 93.8% | 9.7 µM | 65.1% | 139 µM | 28.1 µM | 63.2 µM |  | O=S(=O)(c1ccccc1)N(c1cc(F)c(O)c(F)c1)S(=O)(=O)c1ccccc1 | 0.35 | 0.32 | 0.967 s⁻¹ |  |
| 19.9% |  | 23.8% |  |  |  |  | O=S(=O)(NCc1nnn[nH]1)c1ccccc1 |  |  |  | 1.2 |
| 71.7% | 12.4 µM | 77.9% | 70.7 µM | 12 µM | 56.9 µM |  | COc1ccc(C(=O)Nc2ccc(S(=O)(=O)Nc3cc(F)c(O)c(F)c3)cc2)cc1 | 1.03 | 0.26 | 0.995 s⁻¹ |  |
| 69.2% | 11.9 µM | 74.6% | 66 µM | 5.7 µM | 60.9 µM |  | O=S(=O)(c1ccccc1)N(Cc1ccc(Br)cc1F)c1cc(F)c(O)c(F)c1 | 2.09 | 0.3 | 1 s⁻¹ |  |
| 55.7% | 133 µM | 63.9% | 45.7 µM |  | 54.8 µM |  | O=[N+]([O-])c1ccc(S(=O)(=O)Nc2cc(F)c(O)c(F)c2)cc1 | 2.99 | 0.27 | 0.465 s⁻¹ |  |
| 95.3% | 0.323 µM | 87.4% | 73.1 µM | 0.397 µM | 61.9 µM |  | Nc1ccc(S(=O)(=O)N(Cc2ccc(Br)cc2F)c2cc(F)c(O)c(F)c2)cc1 | 0.81 | 0.31 | 0.977 s⁻¹ |  |
| 21.7% |  | 44.8% |  |  |  |  | O=S(=O)(Nc1nnn[nH]1)c1ccccc1 |  |  |  | 2.06 |
| 79.2% | 19.6 µM | 71.3% | 95.9 µM |  | 49 µM |  | O=S(=O)(Nc1cc(F)c(O)c(F)c1)c1ccccc1 | 0.6 | 0.25 | 0.498 s⁻¹ | 0.89 |
|  |  |  |  |  |  | 50.1 µM | CCCC(CCC)C(=O)O [VALPROIC ACID] |  |  |  |  |
| 69.8% | 15.4 µM | 75.1% | 61.8 µM | 9 µM | 61.5 µM |  | O=[N+]([O-])c1ccc(S(=O)(=O)N(Cc2ccc(Br)cc2F)c2cc(F)c(O)c(F)c2)cc1 | 1.71 | 0.31 | 0.974 s⁻¹ |  |
| 83% | 23.8 µM | 79.5% | 55.1 µM |  | 45.2 µM |  | COc1ccc(S(=O)(=O)Nc2cc(F)c(O)c(F)c2)cc1 | 1.54 | 0.23 | 0.661 s⁻¹ |  |
| 22.4% |  | 25.7% |  |  |  |  | O=C1NOC[C@H]1NS(=O)(=O)c1ccccc1 |  |  |  | 1.15 |
| 68.5% | 25.5 µM | 63.6% | 81.7 µM | 37.8 µM | 51.6 µM |  | CCNC(=O)Nc1ccc(S(=O)(=O)Nc2cc(F)c(O)c(F)c2)cc1 | 0.67 | 0.28 | 0.859 s⁻¹ |  |
|  |  |  | 93.5 µM |  | 37 µM |  | Cc1c(C)c2c(c(C)c1O)CCC(C)(C(=O)O)O2 (centres undefined) [TROLOX] |  | 0.19 | 1.81 s⁻¹ |  |
| 12.2% |  | 32.9% |  |  |  |  | CS(=O)(=O)NC(=O)CNS(=O)(=O)c1ccccc1 |  |  |  | 2.69 |
| 81.1% | 6.9 µM | 87.7% | 68.6 µM | 7.9 µM | 49.7 µM |  | O=C(Nc1ccc(S(=O)(=O)Nc2cc(F)c(O)c(F)c2)cc1)c1ccccc1 | 0.87 | 0.25 | 0.817 s⁻¹ |  |
| 30.5% |  | 51.7% |  | 86.7 µM |  |  | O=C(O)CNS(=O)(=O)c1ccccc1 |  |  |  | 1.69 |
| 50.6% | 105 µM | 55.8% | 66 µM | 91.5 µM | 45.1 µM |  | O=S(=O)(Nc1cc(F)c(O)c(F)c1)c1ccc(C(F)(F)F)cc1 | 1.15 | 0.23 | 0.49 s⁻¹ |  |
| 85.4% | 10.3 µM | 84.1% | 48.1 µM |  | 44.7 µM |  | Nc1ccc(S(=O)(=O)Nc2cc(F)c(O)c(F)c2)cc1 | 0.73 | 0.22 | 0.777 s⁻¹ |  |
| 41.7% | 281 µM | 61.1% | 97.1 µM | 57.1 µM | 48.6 µM |  | O=S(=O)(Nc1cc(F)c(O)c(F)c1)c1ccc(-n2cccc2)cc1 | 4.92 | 0.24 | 0.489 s⁻¹ |  |
| 2.67% |  | 48.9% |  | 71.2 µM |  |  | O=C1NOC[C@@H]1NS(=O)(=O)c1ccccc1 |  |  |  | 18.3 |
